Here are results for one compound from ChEMBL document CHEMBL6134796, “Development and Evaluation of Indole-Based Phospholipase D Inhibitors for Lung Cancer Immunotherapy” (J Med Chem, 2025).

One assay deals with HCT-116. Put plainly: Residual PLD activity in human HCT-116 cells at 10 uM measured after 1 hr by amplex red phospholipase D assay as % of control.
The target in assay [1] is T1, Phospholipase D1 (Homo sapiens) (UniProt Q13393).
T1 sequence (whole entry): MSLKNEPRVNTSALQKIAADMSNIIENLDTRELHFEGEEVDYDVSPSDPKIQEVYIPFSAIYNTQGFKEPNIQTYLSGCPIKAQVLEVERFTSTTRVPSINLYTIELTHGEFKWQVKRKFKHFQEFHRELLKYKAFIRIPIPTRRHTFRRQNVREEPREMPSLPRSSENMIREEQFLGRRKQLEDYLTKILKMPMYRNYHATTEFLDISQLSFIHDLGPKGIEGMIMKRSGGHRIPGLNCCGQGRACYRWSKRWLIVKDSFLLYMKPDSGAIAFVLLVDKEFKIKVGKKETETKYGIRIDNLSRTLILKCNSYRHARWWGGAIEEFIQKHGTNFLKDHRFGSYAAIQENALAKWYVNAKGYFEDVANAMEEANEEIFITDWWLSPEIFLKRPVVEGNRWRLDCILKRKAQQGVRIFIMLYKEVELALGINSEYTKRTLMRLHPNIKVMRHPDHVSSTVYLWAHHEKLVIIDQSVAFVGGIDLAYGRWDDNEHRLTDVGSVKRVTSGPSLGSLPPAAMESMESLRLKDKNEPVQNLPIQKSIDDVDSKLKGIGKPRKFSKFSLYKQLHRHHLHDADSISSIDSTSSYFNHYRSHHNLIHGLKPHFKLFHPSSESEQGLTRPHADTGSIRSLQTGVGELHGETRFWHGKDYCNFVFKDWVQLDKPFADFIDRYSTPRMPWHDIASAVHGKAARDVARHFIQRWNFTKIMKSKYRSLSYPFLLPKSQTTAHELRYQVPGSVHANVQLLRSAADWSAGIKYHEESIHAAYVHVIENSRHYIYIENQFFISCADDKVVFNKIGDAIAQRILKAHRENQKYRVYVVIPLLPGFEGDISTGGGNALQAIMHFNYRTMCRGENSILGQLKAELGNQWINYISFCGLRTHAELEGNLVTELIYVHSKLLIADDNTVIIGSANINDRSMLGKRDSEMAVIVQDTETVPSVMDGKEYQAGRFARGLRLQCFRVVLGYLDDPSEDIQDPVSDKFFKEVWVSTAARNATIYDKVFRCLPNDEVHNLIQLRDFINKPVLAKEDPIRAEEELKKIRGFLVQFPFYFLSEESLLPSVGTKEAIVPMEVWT
Briefly: Inhibition of wild type PLD1 (unknown origin) overexpressed in human A549 cells. It counts as cell-based. The procedure, abridged: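 A549 cells transfected with wild-type PLD1, labeled with [3H] myristic acid; PLD activity as [3H] phosphatidylbutanol formed by transphosphatidylation with 1-butanol, expressed as percent of total lipid cpm in PtdBut; alternatively, cells treated 1 h and read by Amplex Red kit (ex 540/em 590 nm); at least three independent experiments.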

A further assay has as its system A549 (human). Put plainly: Cytotoxicity against human A549 cells assessed as decrease in cell growth by WST-1 assay. The following applies: time 2-48 hrs.
A further assay concerns HCC44. Put plainly: Cytotoxicity against human HCC44 cells assessed as inhibition of cell growth incubated for 48 hrs by WST-1 assay. The assay is classed as functional, cell-based. Particulars: HCC44, 48 h. In outline: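 WST-1 viability assay. Cells seeded at 5 × 10^3 per well and incubated 24 h at 37 °C, then exposed to drug for 48 h. Absorbance read at 450 nm, in triplicate. IC50 taken as the concentration giving 50% growth inhibition versus control.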

The target in assay [2] is T2, Phospholipase D1 (Mus musculus) (UniProt Q9Z280).
T2 sequence (whole entry): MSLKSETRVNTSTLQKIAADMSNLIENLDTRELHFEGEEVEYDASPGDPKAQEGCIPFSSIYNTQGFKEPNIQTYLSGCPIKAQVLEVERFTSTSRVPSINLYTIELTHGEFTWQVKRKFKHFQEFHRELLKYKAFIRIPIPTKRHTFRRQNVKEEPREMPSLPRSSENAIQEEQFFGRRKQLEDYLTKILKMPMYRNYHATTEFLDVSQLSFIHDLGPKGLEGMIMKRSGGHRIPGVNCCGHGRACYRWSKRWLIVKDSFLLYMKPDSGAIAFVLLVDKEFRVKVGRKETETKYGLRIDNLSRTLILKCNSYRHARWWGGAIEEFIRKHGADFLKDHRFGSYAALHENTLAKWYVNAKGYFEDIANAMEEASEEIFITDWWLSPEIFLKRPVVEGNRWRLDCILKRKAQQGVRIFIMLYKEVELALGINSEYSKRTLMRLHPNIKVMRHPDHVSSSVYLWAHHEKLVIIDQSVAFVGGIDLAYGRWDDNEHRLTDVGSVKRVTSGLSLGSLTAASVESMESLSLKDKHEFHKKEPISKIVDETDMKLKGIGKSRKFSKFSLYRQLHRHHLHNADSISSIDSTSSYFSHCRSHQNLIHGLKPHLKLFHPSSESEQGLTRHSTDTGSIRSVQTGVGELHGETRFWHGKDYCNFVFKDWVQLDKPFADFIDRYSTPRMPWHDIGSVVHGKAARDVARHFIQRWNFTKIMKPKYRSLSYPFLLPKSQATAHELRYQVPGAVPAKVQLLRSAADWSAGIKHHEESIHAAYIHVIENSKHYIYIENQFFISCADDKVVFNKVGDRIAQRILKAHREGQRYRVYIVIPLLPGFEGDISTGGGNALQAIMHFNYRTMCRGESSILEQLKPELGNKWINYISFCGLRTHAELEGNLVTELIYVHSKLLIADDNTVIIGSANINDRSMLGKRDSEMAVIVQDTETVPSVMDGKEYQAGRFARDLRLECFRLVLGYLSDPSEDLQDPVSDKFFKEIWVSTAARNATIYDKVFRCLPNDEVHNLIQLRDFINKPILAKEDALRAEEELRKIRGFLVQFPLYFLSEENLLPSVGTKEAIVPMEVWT
Briefly: In vivo inhibition of PLD1 in male C57BL/6 mouse allografted with mouse Lewis lung carcinoma cell line assessed as increase in CD8+T cell population at 10 mg/kg, po by immunofluorescence analysis. The assay is classed as functional, organism-based. In outline:
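Same LLC syngeneic C57BL/6 model, 10 mg/kg PO every other day for 3 weeks. Tumor tissues were stained by immunofluorescence for CD80+ and CD163+ cells, CD8+ T cells, and CD4+/IL-17+ and Treg populations. Nuclei were counterstained with 1 μM Hoechst 33342 and imaged by confocal microscopy.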

Assay [3] deals with T1, Phospholipase D1 (Homo sapiens). Briefly: Binding affinity to PLD1 in human A549 cells assessed as protection against pronase E-mediated proteolysis at 2 to 20 uM incubated for 1 hr by DARTS assay. It counts as cell-based. The following applies: dose 2-20 µM. The procedure, abridged:
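A549 lysates made in buffer with protease and phosphatase inhibitors. Lysates were incubated with compound for 1 h at room temperature, then digested with Pronase for 10 min at RT. Digestion was quenched in SDS loading buffer by boiling 5 min. PLD1 and β-tubulin were detected by immunoblot.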

pIC50: −log10 of the molar value. Calls of active or inactive are those of the source. No cut-off for these calls is given here.

In the assay with HCT-116, `O=C(CCc1c[nH]c2ccccc12)Nc1cc(C(F)(F)F)cc(C(F)(F)F)c1` registered a level, % of control of 26.6%. Moreover, the inhibition result in assay [1] and in assay [2] was “Active” in each case. Also, the Activity entry in the assay on A549 (human) is “Time-dependent-effect”. In addition, in the assay with HCC44, the pIC50 is 4.65. The result in assay [3] was Active.
